Sampled rows, rich in hits. Any-hit rate of the full collection: about 4.6%.
TAAR1 ag – human TAAR1 agonism; activation, % at 3 µM; 360,000 tested, 0.99% active; Q96RJ0; CHO RD-HGA16 TAAR1, Fluo-8 calcium fluorescence; vehicle wells 0%, saturating PEA agonist 100%; AID 624467;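 active = activation above the mean activation of all test compounds in the run plus 3 SD, cut at about 38% in these data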
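System: CHO RD-HGA16 cells carrying human TAAR1 plus Gα16; Incubation: 17-24 h seeding, 75 min 37 °C dye, 30 min RT; Measured by: Fluo-8 fluorescence, 5 s baseline then 140 s kinetic read; Control set: DMSO and PEA EC100; Replication: single well for each compound.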
CHO parental Ca – counter-screen for OX1R antagonists: effect in parental CHO cells; parental CHO-K1, ATP-induced calcium, Fluo-8 fluorescence; inhibition, % at 5.6 µM; AID 463079; 330,000 tested, 0.63% active;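 active = inhibition above that plate's mean sample inhibition plus 3 SD, cut at about 26% in these data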;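 note: 0% = ATP-challenged DMSO wells and 100% = DMSO wells without ATP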
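Test system: untransfected parental CHO cell line; also added: ATP stimulus; dosing: 5.6 µM, single dose; signal: calcium-sensitive Fluo-8 fluorescence; measure: percent inhibition of ATP-evoked calcium rise, normalized to controls; benchmarks: low control ATP plus DMSO, high control DMSO only; replication: one well per compound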
OX1R antag-1 – blocks the human orexin 1 receptor; O43613; CHO/OX1R cells, Fluo-8 calcium fluorescence, orexin A; inhibition, % at 5 µM; 330,000 tested, 0.43% active;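 active = inhibition above its plate's threshold, mean inhibition of all tested compounds on the plate plus 3 SD, cut at about 37% in these data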;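 note: 0% = orexin A challenge wells and 100% = SB-334867-A antagonist wells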
Target sequence (O43613 whole entry, looked up): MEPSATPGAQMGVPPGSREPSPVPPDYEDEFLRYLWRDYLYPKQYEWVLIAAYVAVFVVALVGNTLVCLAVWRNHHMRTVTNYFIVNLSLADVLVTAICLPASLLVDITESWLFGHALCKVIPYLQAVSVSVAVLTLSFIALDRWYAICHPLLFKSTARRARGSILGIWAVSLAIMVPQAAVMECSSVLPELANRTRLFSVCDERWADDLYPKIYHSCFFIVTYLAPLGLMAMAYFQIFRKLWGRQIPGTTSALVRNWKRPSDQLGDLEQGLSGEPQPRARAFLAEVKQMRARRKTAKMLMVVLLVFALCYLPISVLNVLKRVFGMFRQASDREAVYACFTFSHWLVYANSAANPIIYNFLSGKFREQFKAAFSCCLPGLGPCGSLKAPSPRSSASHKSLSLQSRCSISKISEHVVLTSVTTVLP
GPR7 antag – blocks human GPR7 receptor signaling; P48145; GPR7-expressing cells, fluorescence antagonist assay; inhibition, % at 4.4 µM; 290,000 tested, 1.1% active; AID 1861; in the data active = inhibition above about 16%, passing the limit was not always enough;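 note: cells stimulated with the agonist NPW; 0% = agonist with vehicle and 100% = vehicle without agonist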
OX1R antag-2 – blocks the human orexin 1 receptor; O43613; OX1R-expressing cells, FRET antagonist read-out; inhibition, % at 6.6 µM; 330,000 tested, 1.8% active; AID 485270; in the data active = inhibition mostly above about 38%, no sharp cut-off; inactive = mostly below about 40%;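 note: 0% = agonist challenge alone and 100% = reference antagonist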
TAAR1 antag – antagonists of human TAAR1; Q96RJ0; CHO RD-HGA16 TAAR1, Fluo-8 calcium fluorescence, antagonist; inhibition, % at 3 µM; 360,000 tested, 1.5% active;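 active = inhibition above a per-plate cutoff, the mean inhibition of test compounds on that plate plus 3 SD, cut at about 49% in these data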;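 note: 0% = DMSO plus EC80 beta-PEA response and 100% = DMSO alone without agonist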
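Test system: RD-HGA16 CHO cells with stable hTAAR1 and Gα16 / Probe or stimulus: EC80 β-phenethylamine stimulus / Times: seeding 17-24 h prior, 75-min 37 °C, 30-min RT dye loading / Detection: Fluo-8 calcium-sensitive fluorescence / Read-out basis: % inhibition scaled between DMSO and EC80 PEA controls / Repeats: singlicate, one well per test compound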
GPR7 antag cf – confirmation of human GPR7 antagonists. inhibition, % at 4.4 µM. GPR7-expressing cells, calcium fluorescence antagonist mode. 2,400 tested, 52% active. shares compounds with GPR7 antag; in the data active = inhibition above about 24%;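 note: stimulated with the GPR7 agonist NPW; 0% = agonist plus vehicle and 100% = vehicle alone without agonist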
MCHR1 antagonist – MCHR1 (human) antagonism in GPR7 counter-screen | MCHR1-expressing cells, fluorescence antagonist assay | shares compounds with GPR7 antag | 2,400 tested, 62% active | inhibition, % at 4.4 µM; in the data active = inhibition above about 22%;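 note: 0% = vehicle with agonist and 100% = vehicle without agonist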
Starred values were filed as active, the others as inactive; . = no result shown.

SMILES	TAAR1 ag	CHO parental Ca	OX1R antag-1	GPR7 antag	OX1R antag-2	TAAR1 antag	GPR7 antag cf	MCHR1 antagonist
O=C1c2cccc(OCC(=O)N3CCCc4ccccc43)c2CCN1Cc1ccc(F)cc1	17	-14	-6	28*	31	56*	41*	77*
CN1OC[C@@H]2CN(S(=O)(=O)c3cccc4ccccc34)[C@H](c3ccc(-c4ccccc4)cc3)C[C@@H]21	14	.	.	.	.	-41	.	.
CCc1ccc(NC(=O)C/C(C)=N/NC(=O)COc2ccc(C)cc2Br)cc1	4	-22	-31	42*	15	-25	-4	-9
O=C(CSc1nccn1-c1ccccc1)Nc1ccc2c(c1)OCO2	2	5	4	28*	18	6	26*	24*
O=C1OCC(c2ccccc2)=C1c1ccccc1	-1	-9	-14	-22	13	4	.	.
CCCc1nc2ccc(Cl)cn2c1Cc1ccc(C)cc1	0	.	.	.	.	-20	.	.
CN(c1ccc(C(=O)N2CCN(Cc3ccccc3)CC2)cc1)S(=O)(=O)c1ccc(Cl)cc1	-1	-1	-7	32*	18	14	20	33*
COc1cccc(N)c1	2	.	.	.	.	5	.	.
CNc1ccccc1C(=O)OCC(=O)c1ccc(F)cc1	-1	-20	-27	23*	2	17	7	16
O=C(O)CCCC(=O)OCCCc1cc2ccccc2c(=O)o1	5	.	.	.	.	-9	.	.
O=S(=O)(c1ccc(OC(F)(F)F)cc1)N1CCC(O)(c2cccc(C(F)(F)F)c2)CC1	43*	14	15	39*	6	36	44*	46*
Cc1ccc(CN(c2ccc(C(=O)N3CCc4ccccc4C3)cc2)S(C)(=O)=O)cc1	37	-5	-7	33*	4	36	32*	47*
CCN(CC)CCSc1nc2ccccc2c(=S)n1-c1ccccc1	19	-18	-15	40*	8	-10	40*	39*
CNC(=S)N/N=C/c1cn(Cc2c(F)cccc2Cl)c2ccccc12	3	2	-13	30*	7	-8	45*	30*
CCCCCCCCCC(=O)NNC(=O)c1c(O)c2ccccc2n(CC)c1=O	5	-20	-20	-4	14	4	.	.
Cc1nn(C)c(C)c1N1C(=O)c2cccc3c(N)ccc(c23)C1=O	124*	51*	62*	22*	19	64*	26*	38*
CC(NCc1cc(Br)ccc1OCC(=O)NCc1ccccc1)c1ccccc1 (configuration not stated)	26	-17	5	30*	15	-7	34*	40*
CCc1ccc(N/C(=N/c2nc(C)cc(C)n2)NC(C)=O)cc1	-4	-20	-8	-21	3	-11	.	.
COC(=O)C1=C(C)N(Cc2ccccc2)C(=NCc2ccc(OC)cc2)N[C@H]1c1cccc(F)c1	31	24	28	44*	6	25	51*	41*
CCCN(CCC)c1nc(Cl)nc(NCc2ccco2)n1	18	-22	-44	21*	18	-9	-13	7
COc1cc(OC)cc(C(=O)N2CCCC(Nc3ccc(F)cc3)C2)c1 (configuration not stated)	-1	-18	-40	28*	16	-11	-15	-11
O=C(CSc1nnnn1-c1cccc2c1CCCC2)NC1CCCC1	5	-4	-10	34*	25	18	20	26*
O=C(Nc1cccc(CNCCc2c[nH]c3ccccc23)c1)c1ccccc1Cl	49*	4	-12	47*	13	25	54*	51*
COC(=O)[C@]12C[C@H](CC(=O)NCCC(C)C)C(=O)N(Cc3ccccc3)C1=C[C@H](C(C)C)O[C@@H]2C1CC1	-1	.	.	.	.	-17	.	.
O=C(NCCCc1ccccc1)c1ccccc1	22	-18	-21	-3	12	-4	.	.
SMILES	TAAR1 ag	CHO parental Ca	OX1R antag-1	GPR7 antag	OX1R antag-2	TAAR1 antag	GPR7 antag cf	MCHR1 antagonist
CCC(C)CCN1C(Nc2ccccc2)=NC[C@@H]1Cc1ccccc1 (some centres not stated)	21	-25	-36	.	14	-9	.	19
Cc1ccc(CNS(=O)(=O)c2ccc(C)s2)cc1	-2	3	0	28*	25	16	12	4
Cc1cc(C)n2nc(-c3ccccc3)cc2n1	1	-2	-11	2	26	0	.	.
O=C1N(Cc2ccccc2)c2ccc(Br)cc2[C@]12C[C@H](O)CO2	0	.	.	.	.	-21	.	.
COC(=O)CC1(C(=O)OC)Oc2ccc(Br)cc2C(=O)N1c1cccc(Cl)c1Cl (configuration not stated)	3	-29	-16	30*	10	11	32*	53*
COc1ccc(-n2c(C)cc(C(=O)COc3ccc(-n4cnnn4)cc3)c2C)cc1	1	-2	-10	28*	1	-1	12	24*
O=C1C=C(O)CC(c2ccc(Cl)c(Cl)c2)C1 (configuration not stated)	1	-15	-6	-4	27	1	.	.
COC(=O)[C@@]1(Cc2ccc(F)cc2)[C@H]2c3cc(C(=O)N4CCCC4)n(CCF)c3C[C@H]2CN1C(=O)c1ccccc1	7	.	.	.	.	-2	.	.
O=C(NS(=O)(=O)Oc1cccc(F)c1)OC[C@@H]1CCCN2CCCCC12 (some centres not stated)	-2	2	-5	23*	10	-2	-11	10
COC(=O)CSc1nc2ccc(NC(=O)CSc3nnnn3Cc3ccccc3)cc2s1	22	51*	51*	37*	62	44	64*	55*
CCCCCc1c(-c2ccc(F)cc2)ncn1CCc1ccccc1OC	24	.	.	.	.	47	.	.
COc1cc(-c2nnc(SCC(=O)Nc3ccc(C(=O)O)cc3)o2)cc(OC)c1OC	3	-5	4	.	7	9	.	.
CCCC[N+](CC#CCO)(CC#Cc1ccccc1)CCCC	1	-2	5	25*	5	-26	25*	26*
COc1ccc(/C=C2\CCc3ccccc3C2=O)cc1O	6	-12	-7	25*	4	-9	30*	34*

Bioassay records: PubChem, The Scripps Research Institute Molecular Screening Center
